Screens deposited in PubChem BioAssay by several laboratories.
In the library only some 6.8% were active in any assay of this set; here they are far more common.
PHOSPHO1 inh = PHOSPHO1 (human) inhibition; Q8TCT1; recombinant PHOSPHO1, absorbance phosphatase assay; inhibition, % at 13.3 µM; 290,000 tested, 1.1% active; in the data active = inhibition above about 60%
Target sequence (Q8TCT1 whole entry, looked up): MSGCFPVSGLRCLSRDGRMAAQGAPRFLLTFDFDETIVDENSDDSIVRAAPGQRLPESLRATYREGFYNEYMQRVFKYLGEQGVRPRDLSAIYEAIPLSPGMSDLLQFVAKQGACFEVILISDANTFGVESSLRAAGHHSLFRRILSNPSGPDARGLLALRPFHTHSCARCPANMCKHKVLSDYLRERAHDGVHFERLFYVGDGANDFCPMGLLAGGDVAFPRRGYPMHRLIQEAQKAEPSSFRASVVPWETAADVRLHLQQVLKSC
HSF1 inhib = HSF1 inhibition; NIH3T3-HGL HSE-luciferase, MG132-induced, luminescence 8 h; stronger effect = lower value; activity change, negative = inhibition, % at 7.5 µM (by protocol); 300,000 tested, 0.77% active; AID 2098;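 active = more than half of replicate wells show activity change below -50%, luminescence cut by over half; inconclusive = some wells, but at most half, below -50%; inactive = no replicate well below -50%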;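 also: luciferase reports HSF-1 transcriptional activity via heat shock element; 0% = median of DMSO wells and -100% = zero luminescence signal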
AI-2 QS mod = modulates the Vibrio harveyi AI-2 quorum sensing system. Vibrio harveyi JMH597 AI-2 luminescence/OD600 ratio, 9 h; stronger effect = lower value; strain lacks LuxN and CqsS sensors; 0 = neutral-control median. activity change, % at 7.5 µM. 300,000 tested, 0.4% active. AID 2094; in the data active = activity change below about -75%, passing the limit was not always enough; inconclusive = no clear call, values can overlap the other calls;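 also: luminescence divided by OD600 gain over 9 h not by final OD600 alone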
core dimer inh = blocks dimerization of HCV core protein; inhibition, % at 5 µM; 300,000 tested, 0.33% active; TR-FRET GST/Flag-core106 dimerization, 1536-well;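 active = inhibition above the mean of all tested compounds plus 3 SD, set per screening campaign, cut at about 45% in these data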
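Material: Tagged HCV core106 pair (GST and Flag) | Amount: GST-core106 13.5 nM, Flag-core106 17 nM | Medium: KF-containing HEPES buffer, pH 7.45, DTT, CHAPS, BSA | Reagent: Eu donor and XL665 acceptor anti-tag antibodies | Schedule: 4 h at 22.5 °C | Technique: Time-resolved FRET, ex 340 nm, em 617 and 671 nm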
HSF1 activator = increases HSF-1 driven luciferase reporter signal; NIH3T3-HGL HSF-1 luciferase reporter, MG132, 8 h; 100% = twice DMSO control signal; activation, % at 9 µM; 300,000 tested, 1.7% active; AID 504408;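 active = mean replicate activation of at least 50% with a set share of replicates each reaching 50%; inconclusive = only one of those two conditions met; inactive = mean below 50% and too few replicates reaching it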;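 also: 0% = median of the neutral control wells and 100% = twice that signal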
ALR H2O2 inh = blocks human ALR sulfhydryl oxidase activity. purified ALR, DTT oxidation, H2O2 HRP-luminol luminescence. inhibition, % (concentration not given with the values). 290,000 tested, 3.8% active. AID 485317;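 active = mean replicate inhibition above about 79%, with every replicate also reaching it, limit read from the data; inconclusive = only one of the two criteria met; inactive = mean below limit and not every replicate reaching it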
Target sequence (P55789 whole entry, looked up): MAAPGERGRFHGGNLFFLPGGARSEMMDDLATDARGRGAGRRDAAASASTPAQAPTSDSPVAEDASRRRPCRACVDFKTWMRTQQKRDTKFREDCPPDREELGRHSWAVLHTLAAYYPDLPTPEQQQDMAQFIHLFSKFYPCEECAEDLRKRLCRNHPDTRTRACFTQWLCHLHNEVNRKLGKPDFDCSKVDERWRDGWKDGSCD
JMH597 growth = retest Vibrio harveyi JMH597 growth inhibition; shares compounds with AI-2 QS mod; OD600 absorbance, 9 h; lacks LuxN and CqsS sensors; 750 tested, 1% active; AID 2726; growth inhibition, % at 7.5 µM;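 active = every replicate shows growth inhibition above 50%; inconclusive = at least half, but not all, replicates pass that cutoff; inactive = fewer than half of replicates pass it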
BB721 lum counter = retest counter-screen: BB721 constitutive quorum sensing luminescence decrease. inhibition, % at 7.5 µM. shares compounds with AI-2 QS mod. Vibrio harveyi BB721 luminescence, 9 h. 750 tested, 95% active. AID 2727;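 active = inhibition above about 80% in every replicate, not just on average, limit read from the data; inconclusive = at least half of replicates past the limit, but not all; inactive = fewer than half of replicates past the limit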
BB721 growth = retest Vibrio harveyi BB721 growth inhibition. shares compounds with AI-2 QS mod. OD600 absorbance, 9 h. growth inhibition, % at 7.5 µM. 750 tested, 3% active. AID 2728;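 active = every replicate shows growth inhibition above 50%; inconclusive = at least half but not all replicates above 50% inhibition; inactive = under half of replicates above 50% inhibition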
JMH597 AI-2 mod = Vibrio harveyi AI-2 signaling luminescence modulation – JMH597 strain, confirmation; shares compounds with AI-2 QS mod; Vibrio harveyi JMH597 AI-2 quorum sensing luminescence, 9 h; luxN and CqsS knockout, AI-2 only; inhibition, % at 7.5 µM; 750 tested, 97% active; AID 2736;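 active = every replicate shows more than 75% inhibition of signal versus neutral control wells; inconclusive = half to three quarters of replicates exceed 75% inhibition; inactive = fewer than half of replicates exceed 75% inhibition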
Numbers without * were called inactive; ? = inconclusive; / = no result given.

SMILES | PHOSPHO1 inh | HSF1 inhib | AI-2 QS mod | core dimer inh | HSF1 activator | ALR H2O2 inh | JMH597 growth | BB721 lum counter | BB721 growth | JMH597 AI-2 mod
O=C(c1cc2c(s1)CCCC2)N1CCN(Cc2ccc3c(c2)OCO3)CC1 | -6 | -4 | -4 | 11 | 15 | -8 | / | / | / | /
O=C(/C=C/c1cccs1)NCc1ccc2c(c1)OCO2 | 23 | 14 | -90* | -7 | 20 | -5 | -14 | 95* | -10 | 95*
COCCSc1nnc(NC(=O)COc2ccc3c(c2)OCO3)s1 | 11 | -2 | / | 3 | 0 | -7 | / | / | / | /
O=C(NCc1ccccc1)c1nc2ccccc2s1 | 16 | 7 | ? | 3 | 16 | / | -3 | 91* | -38 | 94*
CN(Cc1nccs1)C(=O)c1cc(COc2cccc3cnccc23)on1 | 54 | 7 | -94* | 4 | -17 | -45 | 27 | 97* | 26 | 99*
COc1ccc(/C=N/Nc2ccc(C(=O)O)cc2)c(OC)c1OC | 30 | 0 | -92* | -19 | 1 | / | 0 | 95* | -7 | 96*
Cc1cccc(S(=O)(=O)NNC(=O)c2sc(C)nc2C)c1 | 1 | -11 | 16 | -4 | -34 | 60 | / | / | / | /
C=CCC[C@H](Cc1ccc(F)cc1)C(=O)OC[C@@H](NC(=O)[C@@H](CC=C)CC(=O)N(CCO)Cc1ccccc1)C(C)(C)C | / | / | / | / | / | -2 | / | / | / | /
CCCCCC(=O)Nc1ccc2ccccc2c1 | -3 | 9 | 11 | 1 | 25 | / | / | / | / | /
CC(C)C(CCNC(=O)CN1C(=O)c2ccccc2C1=O)c1ccco1 (configuration not stated) | -79 | -2 | -84* | 0 | 11 | -1 | 12 | 94* | 2 | 97*
O/N=C/Cc1[nH]c2ccccc2c1-c1ccccc1 | 2 | 4 | -96* | -5 | 5 | 45 | 29 | 95* | -97 | 99*
COc1ccc(CN=Cc2c(O)[nH]c3ccccc23)cc1 | 24 | 1 | -90* | -8 | 17 | 99* | 22 | 96* | 3 | 97*
COCC(C)NC(=O)CSc1nc2ccccc2c(=O)n1CCc1ccc(S(N)(=O)=O)cc1 (configuration not stated) | 14 | 1 | 19 | -3 | -8 | 3 | / | / | / | /
COc1ccc(C(=O)c2ccc(CC(=O)O)s2)cc1 | 12 | -16 | 20 | 7 | -29 | -4 | / | / | / | /
CC(C)(C)c1ccc(/C=C/C(=O)N2CCCCC2)cc1 | 30 | -2 | -86* | / | 4 | / | 12 | 94* | 13 | 97*
O=C(CCN1C(=O)CSC1=O)Nc1ccc(Br)cc1 | -11 | -1 | -80* | -4 | 9 | / | 13 | 13 | 9 | 9
COc1ccc(-c2cc(COc3ccccc3)on2)cc1 | 42 | 38 | -89* | 1 | 35 | 0 | 13 | 97* | -17 | 98*
Cc1c(CNC(=O)c2c([N+](=O)[O-])cnn2C)cnn1C | 38 | 9 | 12 | -3 | 29 | 10 | / | / | / | /
Clc1ccccc1OCc1nc(-c2ccncc2)no1 | -5 | / | / | 1 | / | -1 | / | / | / | /
Cc1ccc(NC(=O)CCOc2ccccc2C)cc1C | 27 | 10 | -78* | 0 | 19 | 1 | 39 | 92* | 31 | 93*
CCCNC(=O)c1oc2ccc3c(c2c1C)C=CC(C)(C)O3 | 46 | 19 | 14 | 5 | 28 | -3 | / | / | / | /
Nc1ccccc1S(=O)(=O)NCCCCc1ccccc1 | / | 14 | -89* | -2 | 1 | -7 | -4 | 95* | 5 | 96*
O=S(=O)(/C=C/c1ccccc1)N1CCN(c2nc(-c3ccccc3)nc3ccccc23)CC1 | 2 | 0 | 12 | 8 | 1 | / | / | / | / | /
Cc1ccc(OC(=O)Nc2ccccc2)cc1 | 32 | 16 | -7 | 1 | 43 | 1 | / | / | / | /
COCCN(C(=O)CSc1n[nH]c(-c2ccccc2)n1)c1c(N)n(Cc2ccccc2)c(=O)[nH]c1=O | / | 1 | 17 | 1 | 8 | 1 | / | / | / | /
SMILES | PHOSPHO1 inh | HSF1 inhib | AI-2 QS mod | core dimer inh | HSF1 activator | ALR H2O2 inh | JMH597 growth | BB721 lum counter | BB721 growth | JMH597 AI-2 mod
O=C(CN1C(=O)c2ccccc2C1=O)Nc1cccc([N+](=O)[O-])c1 | 16 | 0 | -95* | 7 | 3 | 1 | 13 | 99* | -1 | 99*
CCOC(=O)C1CCN(S(=O)(=O)c2cccc(-c3cn4cccc(C)c4n3)c2)CC1 | -47 | / | / | 21 | / | -6 | / | / | / | /
CCc1ccc(OCC(=O)O/N=C(\N)c2cccnc2)cc1 | 22 | 14 | -92* | -3 | 40 | 2 | 11 | 95* | -3 | 96*
CCc1ccc(NC(=O)Cn2nnc(C(=O)NCc3ccco3)c2N)cc1 | 15 | -1 | 30 | 5 | 18 | -3 | / | / | / | /
Nc1nnnn1/N=C/C=C/c1ccccc1 | -33 | 5 | -5 | 3 | 7 | 0 | / | / | / | /
O=C(Cc1ccccc1[N+](=O)[O-])Nc1ccc(S(=O)(=O)N2CCCC2)cc1 | 28 | -3 | ? | -2 | -24 | -23 | 15 | 93* | 21 | 94*
O=C(/C=C/c1ccccc1)NCc1ccc2c(c1)OCO2 | -11 | 10 | -94* | -5 | 16 | -2 | -2 | 98* | 2 | 98*
Cc1ccc(C(=O)CCC(=O)Nc2cccc(C)c2)cc1 | 36 | -2 | -89* | / | -11 | 0 | 39 | 96* | 27 | 97*
COc1ccc(CNC(=O)Nc2cccc(C)c2)cc1 | 7 | 24 | -92* | -4 | 10 | 2 | 11 | 97* | 28 | 98*
O=C(O)CCC(=O)NNC(=O)c1cccc(Br)c1 | 8 | 11 | -3 | -3 | 34 | 1 | / | / | / | /
CCc1ccccc1N(C1=NCCCS1)S(=O)(=O)c1ccc(C(C)(C)C)cc1 | -21 | -2 | 0 | 5 | 16 | / | / | / | / | /
O=C(Nc1ccc(Cl)cc1Cl)NC1CCN(S(=O)(=O)c2ccc(F)cc2)CC1 | 33 | -3 | -1 | -2 | -13 | -6 | / | / | / | /
O=C(/C=C/c1ccccc1[N+](=O)[O-])NCc1ccc(Cl)cc1 | 15 | 7 | ? | 2 | 27 | -2 | -4 | 91* | 10 | 93*
